16 compounds from ChEMBL document CHEMBL2034971, “Appraisal of GABA and PABA as linker: design and synthesis of novel benzamide based histone deacetylase inhibitors” (Eur J Med Chem, 2012) can be followed below.

The target of one test is Histone deacetylase 1 (Homo sapiens, UniProt Q13547). Nature of the test: Inhibition of HDAC1 using Fluor de Lys as substrate by fluorescence analysis.
The nature of test [1]: Antitumor activity against mouse EAC cells allografted in Swiss albino mouse assessed as decrease in tumor weight at 0.2 mmol/kg, ip administered from day 1 to day 7 every 24 hrs. In kind it is functional. The conditions noted are these: Ehrlich. In a few lines: (§1)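 EAC cells kept by intraperitoneal passage in Swiss albino mice (18-20 g, 10 weeks) every 10 days; 9-day-old cells in isotonic saline adjusted to 10×10^6 cells/mL, 0.1 mL per 10 g injected ip on day 0. Seven daily ip doses in PBS pH 7.2 (0.1 mL/10 g), days 1-7; vehicle control. Day 8 sacrifice after 6 h fast.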

A short description of test [2]: Antitumor activity against mouse EAC cells allografted in Swiss albino mouse assessed as decrease in tumor cell at 0.2 mmol/kg, ip administered from day 1 to day 7 every 24 hrs. The conditions noted are these: Ehrlich. In kind it is functional. The procedure, abridged: as §1
Another test relates to U-251. As to the kind of experiment: Growth inhibition of human U251 cells after 2 days by MTT assay. In kind it is functional. Particulars: U-251, 48 h. A general note: Tetrazolium assays rely on reduction of a dye to a coloured formazan, in cell work by metabolically active cells.
In the next test the test system is HCT-116. As to the kind of experiment: Growth inhibition of human HCT116 cells after 2 days by MTT assay. Type of test: functional. The conditions noted are these: HCT-116, 48 h; for CC50: read-out: LC50 (the source's name).

Chain of Histone deacetylase 1 (Q13547 whole entry): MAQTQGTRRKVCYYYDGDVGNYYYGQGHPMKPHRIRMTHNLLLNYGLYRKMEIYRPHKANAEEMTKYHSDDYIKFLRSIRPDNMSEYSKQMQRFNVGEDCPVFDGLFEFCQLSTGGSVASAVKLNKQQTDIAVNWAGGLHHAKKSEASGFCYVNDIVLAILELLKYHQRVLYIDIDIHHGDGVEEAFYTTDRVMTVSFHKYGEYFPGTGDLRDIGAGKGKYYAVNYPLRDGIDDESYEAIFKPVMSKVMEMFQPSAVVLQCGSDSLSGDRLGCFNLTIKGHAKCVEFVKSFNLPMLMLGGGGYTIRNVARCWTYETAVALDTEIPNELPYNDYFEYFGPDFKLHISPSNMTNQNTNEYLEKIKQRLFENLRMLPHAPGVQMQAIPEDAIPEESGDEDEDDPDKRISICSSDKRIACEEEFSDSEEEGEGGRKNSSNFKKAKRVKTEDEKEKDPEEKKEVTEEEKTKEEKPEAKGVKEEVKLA

`Nc1ccccc1NC(=O)CCCNCC(=O)Nc1cc(Cl)ccc1Cl` registered an IC50 on Histone deacetylase 1 of 8.9 µM. Also, in test [1], the inhibition in vivo at 200 µmol/kg is 50%. Further, the inhibition in vivo at 200 µmol/kg in test [2] was determined as 50.9%. In the test on U-251, this compound gave a GI50 of 44 µM, an LC50 (concentration killing 50% of cells) above 100 µM and a TGI above 100 µM. Besides, in the test on HCT-116, growth was halved (GI50) at 31 µM, total growth inhibition (TGI) required 78 µM and the CC50 is above 100 µM.

Consider `Nc1ccccc1NC(=O)CCCNCC(=O)Nc1cccc([N+](=O)[O-])c1`, for which half-maximal inhibition against Histone deacetylase 1 (IC50) required 2.3 µM. Moreover, the inhibition in vivo at 200 µmol/kg in test [1] was 40.6%. In test [2], the inhibition in vivo at 200 µmol/kg amounted to 36%. In the test with U-251, this compound yielded a GI50 of 15 µM, an LC50 (concentration killing 50% of cells) above 100 µM and a TGI of 93.5 µM. In the test with HCT-116, the GI50 came out at 0.9 µM, total growth inhibition (TGI) required 22.5 µM and the CC50 is above 100 µM.

Turning to `Nc1ccccc1NC(=O)CCCNCC(=O)Nc1ccc(Cl)cc1`, on Histone deacetylase 1, the midpoint of inhibition, the IC50, lay at 1.4 µM. Moreover, the inhibition in vivo at 200 µmol/kg in test [1] was found to be 72.7%. Besides, the inhibition in vivo at 200 µmol/kg in test [2] turned out to be 75%. In addition, in the test on U-251, it took 11.4 µM to inhibit growth by half (GI50), the LC50 (concentration killing 50% of cells) is above 100 µM and total growth inhibition (TGI) required 75 µM. In the test on HCT-116, growth was halved (GI50) at 5.5 µM, total growth inhibition (TGI) required 45 µM and the CC50 was above 100 µM.

Compound `Nc1ccccc1NC(=O)CCCNCC(=O)Nc1cccc(Cl)c1` displayed an IC50 on Histone deacetylase 1 of 1.8 µM. The inhibition in vivo at 200 µmol/kg in test [1] was found to be 32.1%. In test [2], the inhibition in vivo at 200 µmol/kg amounted to 22.5%. In the test with U-251, the GI50 came to 19.5 µM, the LC50 (concentration killing 50% of cells) was above 100 µM and the TGI was above 100 µM. In the test with HCT-116, the GI50 came to 11.6 µM, net growth stopped (TGI) at 75 µM and the CC50 is above 100 µM.

At Histone deacetylase 1, `Nc1ccccc1NC(=O)c1ccc(NCC(=O)Nc2cc(Cl)ccc2Cl)cc1` yielded an IC50 of 8.6 µM. Further, the inhibition in vivo at 200 µmol/kg in test [1] turned out to be 58.3%. Further, the inhibition in vivo at 200 µmol/kg in test [2] stood at 56.2%. Besides, in the test with U-251, growth was halved (GI50) at 38.6 µM, the LC50 (concentration killing 50% of cells) was above 100 µM and the TGI was above 100 µM. In addition, in the test with HCT-116, the GI50 came out at 7.9 µM, the concentration for total growth inhibition (TGI) worked out at 66 µM and the CC50 was above 100 µM.

On to `Nc1ccccc1NC(=O)c1ccc(NCC(=O)Nc2ccc(Br)cc2)cc1`, for which, on Histone deacetylase 1, the IC50 was determined as 1.6 µM. Besides, the inhibition in vivo at 200 µmol/kg in test [1] was determined as 76.3%. For the same compound, the inhibition in vivo at 200 µmol/kg in test [2] was determined as 73.5%. In the test on U-251, this compound had a GI50 of 10.8 µM, an LC50 (concentration killing 50% of cells) above 100 µM and a TGI of 45 µM. In addition, in the test with HCT-116, the GI50 is 6.8 µM, net growth stopped (TGI) at 47.5 µM and the CC50 was above 100 µM.

Regarding `Nc1ccccc1NC(=O)c1ccc(NCC(=O)Nc2ccc([N+](=O)[O-])cc2)cc1`, on Histone deacetylase 1, the IC50 turned out to be 0.7 µM. Moreover, the inhibition in vivo at 200 µmol/kg in test [1] was determined as 83.3%. For the same compound, the inhibition in vivo at 200 µmol/kg in test [2] worked out at 77.5%. In the test on U-251, this compound showed a GI50 of 8.2 µM, an LC50 (concentration killing 50% of cells) above 100 µM and a TGI of 42.5 µM. Further, in the test on HCT-116, growth was halved (GI50) at 0.6 µM, the TGI worked out at 6.5 µM and the CC50 was above 100 µM.

Take `Nc1ccccc1NC(=O)c1ccc(NCC(=O)Nc2ccccc2[N+](=O)[O-])cc1`: the IC50 against Histone deacetylase 1 is 2 µM. Besides, the inhibition in vivo at 200 µmol/kg in test [1] turned out to be 12.9%. Also, in test [2], the inhibition in vivo at 200 µmol/kg was found to be 19.7%. For the same compound, in the test with U-251, the GI50 worked out at 18 µM, the LC50 (concentration killing 50% of cells) was above 100 µM and net growth stopped (TGI) at 83 µM. In the test with HCT-116, the GI50 is 3.5 µM, the TGI was 25 µM and the CC50 was above 100 µM.

On to `Nc1ccccc1NC(=O)CCCNCC(=O)Nc1ccccc1[N+](=O)[O-]`, for which the IC50 on Histone deacetylase 1 was found to be 3.1 µM. For the same compound, the inhibition in vivo at 200 µmol/kg in test [1] was determined as 41.3%. Also, the inhibition in vivo at 200 µmol/kg in test [2] is 10.5%. In the test with U-251, this compound gave a GI50 of 32 µM, an LC50 (concentration killing 50% of cells) above 100 µM and a TGI above 100 µM. In addition, in the test with HCT-116, halving of growth (GI50) required 2.8 µM, net growth stopped (TGI) at 32 µM and the CC50 was above 100 µM.

In the case of `Nc1ccccc1NC(=O)c1ccc(NCC(=O)Nc2cccc([N+](=O)[O-])c2)cc1`, the IC50 against Histone deacetylase 1 was determined as 1.4 µM. Also, the inhibition in vivo at 200 µmol/kg in test [1] came out at 67.6%. Also, in test [2], the inhibition in vivo at 200 µmol/kg worked out at 40.4%. In the test on U-251, this compound returned a 50% growth inhibitory concentration (GI50) of 13.5 µM, an LC50 (concentration killing 50% of cells) above 100 µM and a total growth inhibition concentration (TGI) of 52 µM. Besides, in the test on HCT-116, the GI50 amounted to 1.1 µM, the TGI was found to be 9 µM and the CC50 is above 100 µM.

`Nc1ccccc1NC(=O)c1ccc(NCC(=O)Nc2ccc(Cl)cc2)cc1`: the midpoint of inhibition against Histone deacetylase 1, the IC50, lay at 1 µM. In test [1], the inhibition in vivo at 200 µmol/kg is 79.4%. For the same compound, in test [2], the inhibition in vivo at 200 µmol/kg worked out at 73.3%. In the test on U-251, this compound registered a GI50 of 9.4 µM, an LC50 (concentration killing 50% of cells) above 100 µM and a total growth inhibition concentration (TGI) of 62.5 µM. Further, in the test on HCT-116, the GI50 stood at 4.2 µM, the TGI was 62.5 µM and the CC50 was above 100 µM.

The compound `Nc1ccccc1NC(=O)CCCNCC(=O)Nc1ccc(Br)cc1` yielded a 50% inhibitory concentration (IC50) against Histone deacetylase 1 of 1.7 µM. Besides, the inhibition in vivo at 200 µmol/kg in test [1] is 73.8%. For the same compound, in test [2], the inhibition in vivo at 200 µmol/kg is 68.7%. In the test on U-251, this compound came in with a 50% growth inhibitory concentration (GI50) of 10.4 µM, an LC50 (concentration killing 50% of cells) above 100 µM and a TGI of 80 µM. Further, in the test on HCT-116, the GI50 was 7.7 µM, net growth stopped (TGI) at 55.5 µM and the CC50 was above 100 µM.

With `Nc1ccccc1NC(=O)CCCNCC(=O)Nc1ccccc1`, the IC50 at Histone deacetylase 1 was 9.2 µM. Besides, the inhibition in vivo at 200 µmol/kg in test [1] was 25%. In addition, in test [2], the inhibition in vivo at 200 µmol/kg is 19.1%. For the same compound, in the test on U-251, the GI50 is above 100 µM, the LC50 (concentration killing 50% of cells) was above 100 µM and the TGI is above 100 µM. In the test with HCT-116, the GI50 was 70.4 µM, the TGI is above 100 µM and the CC50 was above 100 µM.

Turning to `Nc1ccccc1NC(=O)c1ccc(NCC(=O)Nc2ccccc2Cl)cc1`, the IC50 on Histone deacetylase 1 was 2.9 µM. Also, the inhibition in vivo at 200 µmol/kg in test [1] is 43.3%. In addition, the inhibition in vivo at 200 µmol/kg in test [2] worked out at 31.4%. In the test with U-251, this compound returned a GI50 of 24.2 µM, an LC50 (concentration killing 50% of cells) above 100 µM and a TGI above 100 µM. Besides, in the test on HCT-116, growth was halved (GI50) at 9.5 µM, the total growth inhibition concentration (TGI) is above 100 µM and the CC50 is above 100 µM.

`Cc1ccc(NC(=O)CNCCCC(=O)Nc2ccccc2N)cc1`: inhibition against Histone deacetylase 1 was half-maximal at 7.5 µM (IC50). The inhibition in vivo at 200 µmol/kg in test [1] was determined as 42.8%. Further, in test [2], the inhibition in vivo at 200 µmol/kg stood at 18.9%. Further, in the test with U-251, the GI50 was determined as 57 µM, the LC50 (concentration killing 50% of cells) is above 100 µM and the TGI is above 100 µM. In addition, in the test with HCT-116, it took 17.9 µM to inhibit growth by half (GI50), the concentration for total growth inhibition (TGI) was above 100 µM and the CC50 is above 100 µM.

Regarding `Nc1ccccc1NC(=O)CCCNCC(=O)Nc1ccccc1Cl`, at Histone deacetylase 1, the IC50 amounted to 2.9 µM. Also, the inhibition in vivo at 200 µmol/kg in test [1] turned out to be 21.4%. In test [2], the inhibition in vivo at 200 µmol/kg is 12.7%. In the test on U-251, this compound gave a 50% growth inhibitory concentration (GI50) of 28.6 µM, an LC50 (concentration killing 50% of cells) above 100 µM and a TGI above 100 µM. Moreover, in the test with HCT-116, the GI50 was determined as 21.8 µM, the TGI was above 100 µM and the CC50 is above 100 µM.

The IC50 is the midpoint of a concentration-inhibition curve. Low readings indicate greater potency, high ones weaker potency. Usually inhibition in vivo stands for the relative decrease from the control value, in per cent. Broadly, the GI50 is the concentration at which growth is held to half of that of the control. Read a low GI50 as more potent growth inhibition. What is called TGI is the concentration giving total growth inhibition. Lower therefore signals more potent growth arrest.
